Results from ChEMBL document CHEMBL1212875, “Improved inhibition of the histone acetyltransferase PCAF by an anacardic acid derivative” (Bioorg Med Chem, 2010).
Active and inactive are the calls of the source. The calls are words filed in the database; no cut-off is given here.

Key:
[1] = biological target: T1, Histone acetyltransferase KAT2B (Homo sapiens, UniProt Q92831); assay: Inhibition of human recombinant histone acetyltransferase PCAF by ELISA
How it was run: (§1)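 Indirect ELISA. Biotinylated histone H4 peptide (300 nM coating) captured on streptavidin wells. Recombinant human PCAF (240 nM solution) preincubated 15 min with inhibitor in 100 mM HEPES pH 7.4, 0.1% BSA, 0.16% Triton X-100. Reaction started with Ac-CoA (40 µM solution) for 15 min. Detection by anti-acetyl-Lys antibody, HRP secondary, TMB, A450. No-inhibitor wells = 100%, no-Ac-CoA = 0%. Triplicate; DMSO stocks.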

[2] = biological target: T1, Histone acetyltransferase KAT2B; assay: Inhibition of histone acetyltransferase PCAF in human HepG2 cells assessed as decrease in SAHA-induced histone H4 acetylation levels at 60 uM after 24 hrs by Western blotting
Target sequence in this assay (Q92831 whole entry, looked up): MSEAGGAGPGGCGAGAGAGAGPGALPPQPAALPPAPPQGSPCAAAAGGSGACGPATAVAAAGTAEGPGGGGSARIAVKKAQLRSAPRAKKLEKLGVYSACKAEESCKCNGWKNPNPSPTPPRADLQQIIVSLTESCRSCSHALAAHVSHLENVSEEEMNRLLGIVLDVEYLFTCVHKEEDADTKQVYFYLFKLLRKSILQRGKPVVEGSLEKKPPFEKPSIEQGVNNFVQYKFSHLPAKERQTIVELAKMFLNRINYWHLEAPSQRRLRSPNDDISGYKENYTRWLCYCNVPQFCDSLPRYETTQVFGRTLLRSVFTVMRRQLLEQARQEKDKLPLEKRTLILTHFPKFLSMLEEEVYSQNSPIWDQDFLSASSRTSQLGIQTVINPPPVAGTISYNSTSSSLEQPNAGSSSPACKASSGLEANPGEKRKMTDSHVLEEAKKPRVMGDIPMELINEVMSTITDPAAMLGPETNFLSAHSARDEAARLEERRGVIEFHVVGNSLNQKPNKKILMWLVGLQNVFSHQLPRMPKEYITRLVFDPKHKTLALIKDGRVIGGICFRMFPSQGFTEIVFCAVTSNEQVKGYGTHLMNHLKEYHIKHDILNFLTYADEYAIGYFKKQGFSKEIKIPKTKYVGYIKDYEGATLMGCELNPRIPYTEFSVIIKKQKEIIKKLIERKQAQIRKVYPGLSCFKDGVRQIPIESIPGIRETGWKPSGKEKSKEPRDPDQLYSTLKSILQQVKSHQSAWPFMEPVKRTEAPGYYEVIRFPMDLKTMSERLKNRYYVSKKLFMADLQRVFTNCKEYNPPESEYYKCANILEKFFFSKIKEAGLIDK

[3] = biological target: T1, Histone acetyltransferase KAT2B; assay: Inhibition of […] in human HepG2 cells assessed as decrease in SAHA-induced histone H4 acetylation levels at 30 uM after 24 hrs by Western blotting; format: cell-based
How it was run: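 HepG2 cells in DMEM with 10% heat-inactivated FBS at 37 °C, 5% CO2; grown to ~70% confluency, FBS-starved 16 h, then treated 24 h with 5 µM SAHA plus inhibitor at sub-toxic concentrations. Histones extracted, ~5 µg resolved by SDS-PAGE, immunoblotted with anti-acetyl-histone H4; densitometry with Coomassie loading check. Levels relative to untreated cells (100%), mean ± SEM of three independent experiments.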
Target sequence in this assay (Q92831 whole entry, looked up): as above

[4] = biological target: T1, Histone acetyltransferase KAT2B; assay: Inhibition of human recombinant histone deacetylase PCAF at 1 mM by ELISA; how it was run: as §1
Target sequence in this assay (Q92831 whole entry, looked up): as above

SMILES | inhibition [1] | other results
COc1ccccc1OCCCc1cccc(O)c1C(=O)O | Active | –
CCCCCOc1ccc(CCc2cccc(O)c2C(=O)O)cc1 | Active | –
CCCCCOc1ccc(/C=C\c2cccc(O)c2C(=O)O)cc1 | – | inhibition [2]: Active; IC50 [1]: 662 µM; inhibition [3]: Active
O=C(O)c1c(O)cccc1OCc1ccccc1 | – | inhibition [4]: 20%
C=CC/C=C\C/C=C\CCCCCCCc1cccc(O)c1C(=O)O [ANACARDIC ACID] | Active | inhibition [4]: 40%; inhibition [2]: Active; IC50 [1]: 1000 µM; inhibition [3]: Active

Second part, led by results:

inhibition [1] | SMILES | other results
Active | CCCCCCCCCCCCCCOc1cccc(O)c1C(=O)O | –
Active | CCCCCCCc1ccc(CCc2cccc(O)c2C(=O)O)cc1 | –
Active | CCCCCCCCCCCCCCCc1cc(O)cc(O)c1C(=O)O | –
Active | CCCCCCCCCCc1cccc(O)c1C(=O)O | –
Active | CCCCCCCCCCc1cc(O)cc(O)c1C(=O)O | –
